PvdQ acylase = blocks Pseudomonas aeruginosa PvdQ acylase activity; AID 488965; purified PvdQ acylase, fluorescence plate reader; actives 0.063% (n = 340,000); inhibition, % at 10 µM; in the data active = inhibition above about 30%, passing the limit was not always enough;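 note: 0% = vehicle neutral wells and 100% = reference inhibitor wells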
ATG4B inhibitor = blocks human ATG4B protease cleavage of LC3 substrate; ATG4B cleavage of LC3-PLA2, NBD-HPC fluorescence, 1 h; Q9Y4P1; actives 0.51% (n = 340,000); inhibition, % at 8.33 µM; in the data active = inhibition above about 40%
VIM-2 inhibitor = blocks Pseudomonas aeruginosa VIM-2 metallo-beta-lactamase; purified VIM-2, nitrocefin hydrolysis, epi-absorbance fluorescence; AID 1527; inhibition, % at 5.6 µM; actives 0.89% (n = 290,000);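 active = inhibition above the mean of all tested compounds plus 3 SD, cutoff set per screening run, cut at about 7.5% in these data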;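 note: red hydrolysis product quenches plate fluorescence so inhibitors raise well fluorescence; 0% = enzyme with DMSO and 100% = DMSO without enzyme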
MIN6 prolif-1 = MIN6 beta-cell proliferation induction. AID 2380. MIN6 cells proliferation, ATPlite luminescence, 48 h; cells starved in 0.2% serum; 100% = growth in 10% serum. actives 0.29% (n = 330,000). proliferation, % at 10 µM;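 active = compounds whose signal lies at least 3.5 SD above the mean of all wells on their plate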;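 note: 0% = DMSO-treated cells in low-serum medium and 100% = 10% serum control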
IMP-1 inh = blocks Pseudomonas aeruginosa IMP-1 metallo-beta-lactamase; actives 0.45% (n = 290,000); AID 1556; purified IMP-1, nitrocefin hydrolysis, epi-absorbance fluorescence; inhibition, % at 5.6 µM;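 active = inhibition above the mean plus 3 SD of all compounds in the same screening run, cut at about 4.5% in these data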;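 note: 0% = IMP-1 with DMSO and 100% = DMSO wells lacking enzyme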
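System: purified IMP-1; amount: IMP-1 0.2 nM before substrate addition; compound: single dose, 5.6 µM; times: 25 °C, 15 min preincubation, 25 min reaction; signal: Epi-absorbance via hydrolysed-nitrocefin quenching of white-plate fluorescence, 480/530 nm, EDTA stop; benchmarks: DMSO with and without IMP-1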
HKDC1 inhibitor = blocks human hexokinase HKDC1 activity | inhibition, % at 20 µM | recombinant HKDC1, G6PDH/diaphorase resazurin coupled fluorescence | AID 493160 | actives 0.16% (n = 340,000) | Q2TB90;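 active = inhibition above about 35% when tested at 20 µM, limit read from the data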;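 note: plate controls were DMSO wells with enzyme for no effect and DMSO wells lacking enzyme for full effect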
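Test system: recombinant HKDC1 (HK5) hexokinase enzyme, produced in-house; Amount: enzyme 5 µg/mL final; Buffer or medium: Tris pH 8.0 buffer with MgCl2, Tween-20, BSA, BME; Reagent: glucose and ATP substrates; Doses: 20 µM test compound, 1% DMSO; Incubation: 90 min reaction incubation at room temperature, dark; Detection: resorufin fluorescence at 613 nm.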
MIN6 prolif-2 = confirmation of inducers of beta-cell replication in MIN6 cells; MIN6 beta-cell proliferation, ATPlite luminescence, 48 h; cells kept in 0.2% serum; scaled between 0.2% and 10% serum; shares compounds with MIN6 prolif-1; 920 tested, under 10 active; proliferation increase, % at 50 µM;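 active = proliferation increase above 40% at any of the four tested concentrations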
An asterisk follows results filed as active; . = no result shown. An excerpt weighted towards active compounds, which were near 2% of everything screened.

SMILES	PvdQ acylase	ATG4B inhibitor	VIM-2 inhibitor	MIN6 prolif-1	IMP-1 inh	HKDC1 inhibitor	MIN6 prolif-2
FC(F)(F)c1ccc(Cl)c(-n2c(-c3ccco3)n[nH]c2=S)c1	-11	-12	-2	-1	-5	-10	.
CC1(C)C(=O)N(OCc2ccccc2)C(C)(C)C(=O)N1OCc1ccccc1	-7	1	-3	0	-1	-3	.
CC(C)CCNc1nc(N)c([N+](=O)[O-])c(NC2CCCCC2)n1	-17	-1	-6	8.8*	-3	3	-1
Cc1csc(NC(=O)c2cncc(Br)c2)n1	-5	-9	0	-2	-1	-8	.
CCOc1ccc(/C=N/n2c(SC)nnc2-c2ccccc2)cc1OCC	-4	-20	-1	8.2*	0	0	-5
Cc1ccc(-c2cc(C(F)F)n3ncc(C(=O)N4CCCc5ccccc54)c3n2)cc1	-19	-14	-4	7.8*	-6	4	-2
NC(=O)c1ccc(-c2ccc(Br)cc2)o1	1	-12	3	-2	1	5	.
CN(C(=O)c1ccc(Cl)cc1)c1ccc(OCC(=O)Nc2cc(C(=O)O)ccc2Cl)cc1	.	1	.	.	.	-1	.
O=C(CCc1ccccc1)N1CCN(c2ccc([N+](=O)[O-])cc2)CC1	-11	9	0	-3	-3	-5	.
Cc1ccc(NS(=O)(=O)c2cc(Br)cnc2N)c(Cl)c1	-8	8	-2	1	-3	0	.
CSc1ccccc1NC(=O)CN(Cc1ccc(Cl)cc1)S(C)(=O)=O	-4	-7	-1	5.0*	-2	9	-6
NC(=O)c1sc2nnc(-c3ccccc3)c(-c3ccccc3)c2c1N	-4	28	-2	3	-4	6	.
COc1cccc(/C=N/n2c(C3CCCCC3)n[nH]c2=S)c1	19	2	-6	6.9*	-5	5	-6
Cc1cccc(S(=O)(=O)Nc2nc3ccccc3nc2Nc2cccc(C(=O)O)c2)c1	6	-3	0	6.6*	-2	2	-5
CC(=O)OCC1OC(n2cc(F)c(=O)[nH]c2=O)C(OC(C)=O)C1OC(C)=O (stereo not drawn)	-11	-6	.	0	.	5	.
CCOC(=O)C(=CNc1ccc2c(c1)c1ccccc1n2CC)C(=O)OCC	-1	-7	0	-4	-1	2	.
S=C1NCCc2ccccc2C1c1ccccc1Cl (stereo not drawn)	-12	-8	0	5.3*	-1	6	-6
N#Cc1ccc(C(=O)Nn2cnnc2)cc1	-14	-4	-2	8.2*	-4	-3	-1
O=C(NCCCN1CCCCCC1)c1ccc2c(Cl)c3c(nc2c1)CCCC3	-8	5	1	-6	-4	6	.
Cc1ccc(NC(=S)N(CCCN2CCOCC2)Cc2ccccn2)cc1Cl	-2	-12	-3	-1	-5	-9	.
O=C(CCC(=O)N1CCSc2ccccc21)NC1CCCCC1	-2	5	-1	-1	-5	5	.
CC(C)OC(=O)NS(=O)(=O)c1cccc([N+](=O)[O-])c1	4	-4	-5	-4	-4	-6	.
CC(C)NC(=O)c1sc(=S)n2c1[nH]c(=O)c1ccc(C(=O)NCCc3ccc(Cl)cc3)cc12	11	5	-3	-5	-3	16	.
CCOC(=O)c1cc2c(=O)n3cccc(C)c3nc2n(Cc2ccco2)c1=NC(=O)c1cccnc1	-4	-3	1	.	-2	25	.
Cc1ccc(NCc2ccc(C)s2)cc1	.	.	0	1	-2	.	.
SMILES	PvdQ acylase	ATG4B inhibitor	VIM-2 inhibitor	MIN6 prolif-1	IMP-1 inh	HKDC1 inhibitor	MIN6 prolif-2
Cc1onc(-c2ccccc2)c1C(O)c1ccc(F)cc1 (stereo not drawn)	-9	9	-2	10*	-4	1	-2
CCCCC(OC(=O)CN1C(=O)COc2ccccc21)C(=O)NC1CCCCC1 (stereo not drawn)	-17	0	-1	11*	-1	-6	-4
Cc1cccc(C)c1NC(=O)CSc1nc(C2CC2)nc2ccccc12	-6	7	0	0.0*	-2	-3	2
CCOc1cc(N2CCOCC2)c(OCC)cc1NC(=O)c1cnccn1	.	-23	.	9.3*	.	3	3
Cc1csc(NC(=O)CCCSc2nc3ccccc3s2)n1	-8	23	-3	-3	-2	14	.
Cc1ccc(CNC(=O)C(CCC(N)=O)NC(=O)OCc2ccccc2)cc1 (stereo not drawn)	-14	-2	0	0	-3	-5	.
CN(CC(=O)Nc1c(Cl)cccc1Cl)C(=O)CCNS(=O)(=O)c1ccccc1C(F)(F)F	-7	-1	.	12*	.	-2	0
Cc1ccc(NC(=O)c2ccc(C)c(S(=O)(=O)N3CCOCC3)c2)nc1	-9	2	.	13*	.	-1	-3
CCOC(=O)c1cc2c(=O)n3ccccc3nc2n(Cc2ccco2)c1=NC(=O)c1cccnc1	3	4	2	9.5*	-2	9	-5
CCOc1ccc(-n2cnnn2)cc1S(=O)(=O)Nc1c(C)cccc1C	8	-4	-3	6.1*	-3	-2	1
O=C(N/N=C/c1ccc(OCCCF)cc1)c1cc(OCC(F)(F)F)ccc1OCC(F)(F)F	2	-7	0	1	-2	-4	.
NS(=O)(=O)c1ccc(NC(=O)c2ccc3c(c2)CCCC3)cc1	10	-10	-1	5.3*	-1	0	0
CC(C)Nc1nc(NC(C)(C)C)nc(Oc2ccc(=O)n(C)n2)n1	0	1	-2	7.4*	-3	4	4
COc1cc(C(=O)OCC(=O)NC2CCCCCC2)ccc1OCC(C)C	-7	2	.	11*	.	0	-1
O=[N+]([O-])c1ccc(N2CCCC2)cc1NC1CC1	-10	13	1	11*	-5	0	-2
S=c1[nH]nc(-c2ccc3ccccc3n2)n1Cc1ccccc1	-9	-7	-4	8.6*	-3	-8	2
O=C(CCNS(=O)(=O)c1ccc(Cl)cc1)N1CCC2(O)CCCCC2C1 (stereo not drawn)	2	-3	-3	5.6*	-3	0	-1
NC(=O)c1cc(C(=O)c2ccc(Cl)cc2)c[nH]1	-1	2	0	-1	-1	-2	.
CCOC(=O)c1cc2c(=O)n3ccccc3nc2n(CCOC)c1=NC(=O)C(C)(C)C	-18	-7	0	3	0	-1	.
COc1ccc(O)c(-c2cc(-c3ccccc3[N+](=O)[O-])[nH]n2)c1	-1	19	-4	0	-2	0	.
